Measurements pooled from the literature.
Converted amounts (≈) assume the structure as drawn.

SMILES	organism	assay	system	conditions	measurement	result
Cc1cc(CCCOc2c(C)cc(-c3noc(C(F)(F)F)n3)cc2C)on1	Enterovirus	cytopathic effect, inhibitor	HeLa	–	IC50	50 nM
O=C1CC(N(OCc2ccccc2)C(=O)c2cc([N+](=O)[O-])cc(C(F)(F)F)c2)N1 (stereo not drawn)	Mycolicibacterium vaccae	microbial growth	–	–	MIC	6.25 µM
OC(Cn1cncn1)(Cn1cncn1)c1ccc(F)cc1F	Kluyveromyces marxianus	microbial growth, broth dilution	–	24 h	MIC90	1 µg/mL (≈ 3.27 µM)
Nc1nc(-c2ccccc2)nc2[nH]nc(Nc3ccc(C(F)(F)F)cc3)c12	Enterovirus	cytopathic effect	HeLa	–	IC50	4590 nM
CCCCCCCCCCCC(=O)Oc1c(C)c(O)c(C(=O)/C=C/c2ccccc2)c(OC)c1C	Pseudomonas aeruginosa	microbial killing, broth dilution	ATCC27853	–	MBC	> 5000 µg/mL
CC1(C)S[C@@H]2[C@H](NC(=O)[C@H](N)c3ccccc3)C(=O)N2[C@H]1C(=O)O	Limosilactobacillus reuteri	microbial growth, broth dilution	ATCC23272	–	MIC	1 µg/mL
O=C(Nc1ccccc1-c1ccc(F)c(F)c1)c1nccnc1C(F)(F)F	Mycosphaerella arachidis	microbial growth	–	–	EC50	0.12 µg/mL (≈ 0.316 µM)
C=CCON(C(=O)c1cc([N+](=O)[O-])cc(C(F)(F)F)c1)C1CC(=O)N1SC (stereo not drawn)	Mycolicibacterium vaccae	microbial growth	–	–	MIC	6.25 µM
O=C(O)c1cn(C2CC2)c2cc(N3CCNCC3)c(F)cc2c1=O	Mycolicibacterium vaccae	microbial growth	10670	1000 µg/mL	inhibition zone	21 mm
